≈ marks a conversion by molar mass, not a printed value. Calls of active or inactive are those of the source. The calls are words filed in the database; no cut-off is given here.
Experiments:
Escherichia coli [1] = assay: Antibacterial activity against drug sensitive Escherichia coli DH5alpha assessed as reduction in bacterial growth by broth microdilution method; type: functional
Method in brief: (§1)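 MICs were determined by standard twofold serial broth microdilution in lysogeny broth (LB) medium.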

Pseudomonas aeruginosa = assay: Antibacterial activity against drug sensitive Pseudomonas aeruginosa PAO1 assessed as reduction in bacterial growth by broth microdilution method; type: functional; method in brief: as §1
Staphylococcus aureus [2] = assay: Antibacterial activity against methicillin-resistant Staphylococcus aureus assessed as increase in number of bacteria at 3 times MIC measured up to 5 hrs; type: functional, organism-based
Method in brief: (§2)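 Cells washed three times in sterile saline by centrifugation, moved to fresh TSB at 37 °C. Viable counts plated on TSB agar at 2–17 h. PCE = t − c, the time for a 1-log rise in treated versus control. Run twice.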

Enterococcus = assay: Antibacterial activity against vancomycin-resistant Enterococcus assessed as reduction in bacterial growth by broth microdilution method; type: functional
Method in brief: (§3)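 Twofold serial dilution (microdilution) MIC in lysogeny broth (LB) medium against drug-resistant strains: MRSA USA300, vancomycin-resistant Enterococci, Klebsiella pneumoniae.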

Cell membrane [3] = assay: Induction of cell membrane integrity in methicillin-resistant Staphylococcus aureus assessed as increase in K+ efflux at 3 times MIC by absorption spectrophotometric analysis; type: subcellular
Method in brief: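 K+ leakage: mid-log MRSA (6 h) resuspended in 10 mM HEPES (pH 7.3)/5 mM glucose at ~2 × 10^6 CFU mL-1. Incubated with compound at 3× MIC at 37 °C for various times, PBS control. Supernatant K+ measured by atomic absorption spectrophotometry. Duplicate.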

Escherichia coli [4] = assay: Bactericidal activity against Escherichia coli at 2 to 3 times MIC incubated for 24 hrs by time kill assay; type: functional, organism-based
Staphylococcus aureus [5] = assay: Antibiofilm activity against Methicillin-resistant Staphylococcus aureus assessed as reduction in number of viable cells at 8 times MIC incubated for 24 hrs; type: functional, organism-based
[6] = Cytotoxicity against human HEK293 cells assessed as inhibition of cell growth incubated for 24 hrs by MTT assay; type: toxicity, cell-based
Method in brief: (§4)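 MTT assay with 24 h exposure of cells to the samples. IC50 is the concentration giving 50% growth inhibition, reported as mean ± S.D. of three independent experiments.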

Escherichia coli [7] = assay: Antibiofilm activity against Escherichia coli assessed as reduction in number of viable cells at 4 times MIC incubated for 24 hrs; type: functional, organism-based
Method in brief: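 E. coli was grown to mid-log phase and adjusted to 2 × 10^6 CFU mL−1. Biofilms were grown for 48 h, then the spent medium was removed and loose cells were washed off with PBS. Compound was added at MIC, 2× MIC or 4× MIC for 24 h, with a sterile-medium control. Biofilms were dispersed with trypsin–EDTA, 10-fold dilutions were plated, and colonies were counted after 24 h as log10 CFU mL−1.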

Staphylococcus aureus [8] = assay: Antibiofilm activity against Methicillin-resistant Staphylococcus aureus assessed as reduction in number of viable cells at 16 times MIC incubated for 24 hrs; type: functional, organism-based
Staphylococcus aureus [9] = assay: Drug resistance, ratio of MIC for Staphylococcus aureus after 15 days to MIC for Staphylococcus aureus after initial exposure; type: functional; conditions: time 15 day
Method in brief: (§5)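 Resistance development: MRSA serially subcultured in fresh medium starting from the initial MIC. MIC reassessed every 24 h over 24 days, alongside a reference antibiotic given in twofold dilutions.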

Klebsiella pneumoniae = assay: Antibacterial activity against drug-resistant Klebsiella pneumoniae assessed as reduction in bacterial growth by broth microdilution method; type: functional; method in brief: as §3
Staphylococcus aureus [10] = assay: Antibacterial activity against methicillin-resistant Staphylococcus aureus USA300 assessed as reduction in bacterial growth by broth microdilution method; type: functional; method in brief: as §3
Staphylococcus aureus [11] = assay: Antibacterial activity against methicillin-resistant Staphylococcus aureus assessed as effect on viable bacterial growth measured after 24 hrs; type: functional, organism-based
Staphylococcus aureus [12] = assay: Antibacterial activity against methicillin-resistant Staphylococcus aureus assessed as increase in number of bacteria at 2 times MIC measured at 3 hrs; type: functional, organism-based; method in brief: as §2
Staphylococcus aureus [13] = assay: Antibacterial activity against methicillin-resistant Staphylococcus aureus assessed as reduction in viable bacterial count measured after 18 hrs; type: functional, organism-based
[14] = Plasma protein binding in dog assessed as unbound fraction measured after 4 hrs by rapid equilibrium dialysis based LC-MS/MS analysis; type: ADME, cell-free, Canis lupus familiaris
Method in brief: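 Rapid equilibrium dialysis of dog plasma against PBS pH 7.4 across an 8000 MWCO membrane. A 10 mM stock was diluted 1:50 with water and added to the plasma side, with sarolaner as control. Plates were shaken for 4 h at 37 °C. Proteins were precipitated with ACN and both chambers quantified by LC-MS/MS. % free = buffer/plasma concentration × 100; % bound = 100 − % free. n = 4.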

Cell membrane [15] = assay: Induction of cell membrane depolarization in methicillin-resistant Staphylococcus aureus assessed as increase in fluorescence intensity at 3 times of MIC measured up to 15 hrs by DiSC3-5 dye based fluorescence analysis; type: subcellular
Method in brief: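 Membrane potential assay. Mid-log MRSA (6 h growth) pelleted and resuspended in 100 mM KCl, 5 mM HEPES (pH 7.3) and 5 mM glucose (1:1:1). Mixed with DiSC3(5) at 8 μM final and preincubated 40 min at 37 °C. Compound added at 3× MIC, water control. Fluorescence read at ex 622 / em 670 nm.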

Staphylococcus aureus [16] = assay: Antibiofilm activity against Methicillin-resistant Staphylococcus aureus assessed as reduction in number of viable cells at 3 times MIC incubated for 24 hrs; type: functional, organism-based
Method in brief: (§6)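 Biofilm eradication: mid-log MRSA at 2 × 10^6 CFU mL-1 grown 48 h to form biofilms, then washed with PBS. Biofilms exposed to compound at MIC, 2× or 3× MIC for 24 h; medium-only control. Biofilms dispersed with trypsin–EDTA, serial 10-fold dilutions plated, colonies counted after 24 h, expressed as log10 CFU mL-1.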

Cell membrane [17] = assay: Induction of cell membrane permeabilization in methicillin-resistant Staphylococcus aureus assessed as increase in fluorescence intensity at 3 times MIC incubated for 8 hrs by PI staining based confocal laser scanning microscopic analysis; type: subcellular
Method in brief: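 Log-phase MRSA washed in PBS (10 mM, pH 7.2) and resuspended at 2 × 10^6 CFU mL-1 (OD600 0.2–0.4). Treated at 3× MIC for 8 h at 37 °C, PBS control. Stained with SYTO 9/propidium iodide 30 min in the dark, imaged by confocal laser scanning microscopy. Duplicate.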

Staphylococcus aureus [18] = assay: Antibiofilm activity against Methicillin-resistant Staphylococcus aureus assessed as reduction in number of viable cells at 2 times MIC incubated for 24 hrs; type: functional, organism-based; method in brief: as §6
Staphylococcus aureus [19] = assay: Antibacterial activity against methicillin-resistant Staphylococcus aureus infected in Kunming mouse corneal infection model assessed as reduction in viable bacterial count at 6 mg/ml, TOP administered 3 times daily for 1 week; type: functional, organism-based; conditions: time 1.0 weeks
Method in brief: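 Corneal infection model: male and female Kunming mice (~20 g) immunosuppressed with daily i.p. cyclophosphamide for 3 days. Anesthetized with i.p. avertin (400 mg kg-1), corneas abraded and given 20 μL MRSA (6 × 10^7 CFU mL-1). From 24 h post-infection, treated by topical smear three times daily for one week. Controls: 5% glucose and 5% vancomycin. Six mice per group. Corneal viable counts measured.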

Staphylococcus aureus [20] = assay: Antibacterial activity against methicillin-resistant Staphylococcus aureus measured for 9 days; type: functional, organism-based; conditions: time 9.0 day; method in brief: as §5
[21] = Cytotoxicity against human HK-2 cells assessed as inhibition of cell growth incubated for 24 hrs by MTT assay; type: toxicity, cell-based; method in brief: as §4
Escherichia coli [22] = assay: Antibiofilm activity against Escherichia coli assessed as reduction in number of viable cells at 8 times MIC incubated for 24 hrs; type: functional, organism-based

With `CC(C)(C)c1ccc(CCNc2nc3ccccc3nc2N)cc1` the MIC (Escherichia coli [1]) was 4 µg/mL (≈ 12.5 µM), the MIC (Pseudomonas aeruginosa) was 64 µg/mL (≈ 200 µM) and the Activity (Staphylococcus aureus [2]) was “Active”. For the same molecule, the MIC (Enterococcus) was greater than 128 µg/mL, the Activity (Cell membrane [3]) was “Active” and the Activity (Escherichia coli [4]) was “inactive”. For the same molecule, the Activity (Staphylococcus aureus [5]) was “Active”, the IC50 at 24 h [6] was 129 µg/mL (≈ 403 µM) and the Activity (Escherichia coli [7]) was “Active”. The Activity (Staphylococcus aureus [8]) was “Active”, the Ratio (Staphylococcus aureus [9]) was 3 and the MIC (Klebsiella pneumoniae) was 128 µg/mL (≈ 399 µM). For the same molecule, the MIC (Staphylococcus aureus [10]) was 8 µg/mL (≈ 25 µM), the Activity (Staphylococcus aureus [11]) was “Active” and the Activity (Staphylococcus aureus [12]) was “Active”. For the same molecule, the Activity (Staphylococcus aureus [13]) was “Dose-dependent-effect”, the fraction unbound at 4 h [14] was 0.0731 and the Activity (Cell membrane [15]) was “Active”. For the same molecule, the Activity (Staphylococcus aureus [16]) was “Active”, the Activity (Cell membrane [17]) was “inactive” and the Activity (Staphylococcus aureus [18]) was “Active”. For the same molecule, the Activity (Staphylococcus aureus [19]) was “Active”, the Activity (Staphylococcus aureus [20]) was “Active” and the IC50 at 24 h [21] was 146 µg/mL (≈ 454 µM). For the same molecule, the Activity (Escherichia coli [22]) was “Active”.

Reference: ChEMBL document CHEMBL6177922, “Antibacterial activity of the structurally novel C-2 amine-substituted analogues based on quinoxaline” (RSC Med Chem, 2025)
